Tests used:
[1] = biological target: Aurora kinase A (Homo sapiens) (UniProt O14965); experiment: Percentage activity of human Aurora-A in the presence of 10 uM of compound and 10 uM of ATP in comparison with control
[2] = biological target: Mitogen-activated protein kinase 8 (Homo sapiens) (UniProt P45983); experiment: Percentage activity of human JNK1a1 in the presence of 10 uM of compound and 10 uM of ATP in comparison with control
[3] = biological target: Ribosomal protein S6 kinase alpha-1 (Homo sapiens) (UniProt Q15418); experiment: Percentage activity of human Rsk1 in the presence of 10 uM of compound and 10 uM of ATP in comparison with control
[4] = biological target: Ribosomal protein S6 kinase alpha-5 (Homo sapiens) (UniProt O75582); experiment: Percentage activity of human MSK1 in the presence of 10 uM of compound and 10 uM of ATP in comparison with control
Chain of Ribosomal protein S6 kinase alpha-5 (Homo sapiens) (O75582 whole entry, looked up): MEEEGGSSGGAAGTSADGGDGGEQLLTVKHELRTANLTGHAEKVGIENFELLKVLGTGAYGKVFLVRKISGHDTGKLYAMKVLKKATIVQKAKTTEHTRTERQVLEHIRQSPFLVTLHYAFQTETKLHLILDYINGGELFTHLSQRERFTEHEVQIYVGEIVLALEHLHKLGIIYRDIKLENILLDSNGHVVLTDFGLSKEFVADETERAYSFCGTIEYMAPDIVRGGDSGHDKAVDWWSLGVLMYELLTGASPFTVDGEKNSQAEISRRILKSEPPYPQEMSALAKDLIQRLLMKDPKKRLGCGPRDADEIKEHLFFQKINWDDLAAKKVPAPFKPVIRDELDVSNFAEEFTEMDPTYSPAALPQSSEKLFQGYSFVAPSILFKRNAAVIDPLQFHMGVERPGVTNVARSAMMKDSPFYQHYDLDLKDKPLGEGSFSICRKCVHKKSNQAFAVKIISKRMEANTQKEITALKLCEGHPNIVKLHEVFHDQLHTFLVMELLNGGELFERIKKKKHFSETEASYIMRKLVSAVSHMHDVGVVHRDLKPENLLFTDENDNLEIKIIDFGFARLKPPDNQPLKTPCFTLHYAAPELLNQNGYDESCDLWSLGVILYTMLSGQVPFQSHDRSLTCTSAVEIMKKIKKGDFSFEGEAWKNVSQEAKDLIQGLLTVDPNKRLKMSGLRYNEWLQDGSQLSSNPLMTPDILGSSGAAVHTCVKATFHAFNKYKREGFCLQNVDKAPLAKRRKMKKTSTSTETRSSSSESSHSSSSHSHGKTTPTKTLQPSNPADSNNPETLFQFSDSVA

[5] = biological target: BDNF/NT-3 growth factors receptor TrkB (Homo sapiens) (UniProt Q16620); experiment: Percentage activity of human TrkB in the presence of 10 uM of compound and 10 uM of ATP in comparison with control
[6] = biological target: Inhibitor of nuclear factor kappa-B kinase subunit alpha (Homo sapiens) (UniProt O15111); experiment: Percentage activity of human IKK alpha in the presence of 10 uM of compound and 10 uM of ATP in comparison with control
[7] = biological target: Dual specificity mitogen-activated protein kinase kinase 4 (Mus musculus) (UniProt P47809); experiment: Percentage activity of mouse MKK4 in the presence of 10 uM of compound and 10 uM of ATP in comparison with control
Chain of Dual specificity mitogen-activated protein kinase kinase 4 (Mus musculus) (P47809 whole entry): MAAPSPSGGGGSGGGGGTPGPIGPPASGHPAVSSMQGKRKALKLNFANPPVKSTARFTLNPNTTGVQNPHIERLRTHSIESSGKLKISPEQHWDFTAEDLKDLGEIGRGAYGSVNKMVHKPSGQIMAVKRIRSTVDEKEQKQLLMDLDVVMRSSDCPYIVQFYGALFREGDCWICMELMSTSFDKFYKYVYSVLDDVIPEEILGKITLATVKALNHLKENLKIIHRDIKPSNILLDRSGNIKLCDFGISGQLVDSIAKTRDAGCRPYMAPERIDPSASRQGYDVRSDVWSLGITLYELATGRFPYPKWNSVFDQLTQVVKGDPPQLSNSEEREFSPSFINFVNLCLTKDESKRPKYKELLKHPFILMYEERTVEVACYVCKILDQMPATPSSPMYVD

[8] = biological target: Serine/threonine-protein kinase Sgk1 (Homo sapiens) (UniProt O00141); experiment: Percentage activity of human SGK in the presence of 10 uM of compound and 10 uM of ATP in comparison with control
[9] = biological target: Tyrosine-protein kinase Blk (Mus musculus) (UniProt P16277); experiment: Percentage activity of mouse Blk in the presence of 10 uM of compound and 10 uM of ATP in comparison with control
[10] = biological target: Receptor-type tyrosine-protein kinase FLT3 (Homo sapiens) (UniProt P36888); experiment: Percentage activity of human Flt3 in the presence of 10 uM of compound and 10 uM of ATP in comparison with control
[11] = biological target: Cytoplasmic tyrosine-protein kinase BMX (Homo sapiens) (UniProt P51813); experiment: Percentage activity of human Bmx in the presence of 10uM of compound and 10uM of ATP in comparison with control
[12] = biological target: Calcium/calmodulin-dependent protein kinase type IV (Homo sapiens) (UniProt Q16566); experiment: Percentage activity of human CaMKiV in the presence of 10 uM of compound and 10 uM of ATP in comparison with control
Chain of Calcium/calmodulin-dependent protein kinase type IV (Homo sapiens) (Q16566 whole entry): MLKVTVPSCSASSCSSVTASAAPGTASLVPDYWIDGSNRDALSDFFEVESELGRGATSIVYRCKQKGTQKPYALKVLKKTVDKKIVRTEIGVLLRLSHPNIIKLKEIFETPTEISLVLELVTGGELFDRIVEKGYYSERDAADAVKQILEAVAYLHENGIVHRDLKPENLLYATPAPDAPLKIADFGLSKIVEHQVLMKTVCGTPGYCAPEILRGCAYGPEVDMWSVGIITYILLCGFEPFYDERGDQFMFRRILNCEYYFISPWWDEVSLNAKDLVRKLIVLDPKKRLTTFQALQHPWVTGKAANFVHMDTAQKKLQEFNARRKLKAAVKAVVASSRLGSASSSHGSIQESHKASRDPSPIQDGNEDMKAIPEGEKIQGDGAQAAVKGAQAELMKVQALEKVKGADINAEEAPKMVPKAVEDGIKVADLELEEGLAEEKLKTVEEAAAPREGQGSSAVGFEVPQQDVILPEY

Homo sapiens = species: Homo sapiens; experiment: Percentage activity of human Rsk2 in the presence of 10 uM of compound and 10 uM of ATP in comparison with control
[13] = biological target: Cyclin-dependent kinase 7/ cyclin H (Homo sapiens) (UniProt P51946+P50613); experiment: Percentage activity of human CDK7 with cyclin H/MAT1) in the presence of 10 uM of compound and 10 uM of ATP in comparison with control; assay type: protein-complex assay
[14] = biological target: Dual specificity mitogen-activated protein kinase kinase 7 (Homo sapiens) (UniProt O14733); experiment: Percentage activity of human MKK7 beta in the presence of 10 uM of compound and 10 uM of ATP in comparison with control
[15] = biological target: Mitogen-activated protein kinase 10 (Homo sapiens) (UniProt P53779); experiment: Percentage activity of human JNK3 in the presence of 10 uM of compound and 10 uM of ATP in comparison with control
[16] = biological target: Tyrosine-protein kinase ABL2 (Mus musculus) (UniProt Q4JIM5); experiment: Percentage activity of mouse Arg in the presence of 10 uM of compound and 10 uM of ATP in comparison with control
Chain of Tyrosine-protein kinase ABL2 (Mus musculus) (Q4JIM5 whole entry): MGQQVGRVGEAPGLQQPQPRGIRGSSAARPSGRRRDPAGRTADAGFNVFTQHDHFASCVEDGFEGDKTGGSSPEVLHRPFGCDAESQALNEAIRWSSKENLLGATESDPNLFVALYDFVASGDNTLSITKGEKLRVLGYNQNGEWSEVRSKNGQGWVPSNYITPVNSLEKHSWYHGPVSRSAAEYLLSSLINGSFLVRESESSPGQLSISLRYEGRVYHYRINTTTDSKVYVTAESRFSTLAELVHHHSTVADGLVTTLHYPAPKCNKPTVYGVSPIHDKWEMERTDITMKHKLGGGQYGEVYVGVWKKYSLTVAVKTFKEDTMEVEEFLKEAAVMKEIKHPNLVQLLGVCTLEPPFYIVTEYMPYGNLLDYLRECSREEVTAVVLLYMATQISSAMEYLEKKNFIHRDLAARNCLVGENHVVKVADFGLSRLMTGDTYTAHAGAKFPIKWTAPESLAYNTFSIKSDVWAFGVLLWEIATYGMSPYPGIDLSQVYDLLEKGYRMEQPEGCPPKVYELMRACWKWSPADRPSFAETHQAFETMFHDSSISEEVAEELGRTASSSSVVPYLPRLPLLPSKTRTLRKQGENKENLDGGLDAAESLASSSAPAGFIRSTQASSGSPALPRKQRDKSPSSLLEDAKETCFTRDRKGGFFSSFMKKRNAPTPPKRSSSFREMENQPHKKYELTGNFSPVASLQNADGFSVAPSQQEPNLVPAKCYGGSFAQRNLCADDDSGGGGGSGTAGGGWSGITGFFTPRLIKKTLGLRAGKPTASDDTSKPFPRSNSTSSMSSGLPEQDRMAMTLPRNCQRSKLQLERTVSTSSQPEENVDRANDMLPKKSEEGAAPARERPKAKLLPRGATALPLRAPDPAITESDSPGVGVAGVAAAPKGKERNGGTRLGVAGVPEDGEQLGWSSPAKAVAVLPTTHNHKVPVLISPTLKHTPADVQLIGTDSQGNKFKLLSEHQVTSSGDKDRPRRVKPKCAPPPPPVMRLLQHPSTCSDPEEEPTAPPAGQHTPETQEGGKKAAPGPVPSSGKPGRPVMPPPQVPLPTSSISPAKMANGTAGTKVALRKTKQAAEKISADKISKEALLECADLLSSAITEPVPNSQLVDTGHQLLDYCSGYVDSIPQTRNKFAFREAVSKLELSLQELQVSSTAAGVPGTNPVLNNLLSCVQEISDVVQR

[17] = biological target: Casein kinase II (Homo sapiens) (UniProt P67870+P68400+P19784); experiment: Percentage activity of human CK2 in the presence of 10 uM of compound and 10 uM of ATP in comparison with control; assay type: protein-complex assay
[18] = biological target: Cyclin-dependent kinase 5/CDK5 activator 1 (Homo sapiens) (UniProt Q00535+Q15078); experiment: Percentage activity of human CDK5 (with […]) in the presence of 10 uM of compound and 10 uM of ATP in comparison with control; assay type: protein-complex assay
[19] = biological target: Fibroblast growth factor receptor 3 (Homo sapiens) (UniProt P22607); experiment: Percentage activity of human FGFR3 in the presence of 10 uM of compound and 10 uM of ATP in comparison with control
[20] = biological target: RAF proto-oncogene serine/threonine-protein kinase (Homo sapiens) (UniProt P04049); experiment: Percentage activity of human c-RAF in the presence of 10 uM of compound and 10 uM of ATP in comparison with control
Chain of RAF proto-oncogene serine/threonine-protein kinase (Homo sapiens) (P04049 whole entry): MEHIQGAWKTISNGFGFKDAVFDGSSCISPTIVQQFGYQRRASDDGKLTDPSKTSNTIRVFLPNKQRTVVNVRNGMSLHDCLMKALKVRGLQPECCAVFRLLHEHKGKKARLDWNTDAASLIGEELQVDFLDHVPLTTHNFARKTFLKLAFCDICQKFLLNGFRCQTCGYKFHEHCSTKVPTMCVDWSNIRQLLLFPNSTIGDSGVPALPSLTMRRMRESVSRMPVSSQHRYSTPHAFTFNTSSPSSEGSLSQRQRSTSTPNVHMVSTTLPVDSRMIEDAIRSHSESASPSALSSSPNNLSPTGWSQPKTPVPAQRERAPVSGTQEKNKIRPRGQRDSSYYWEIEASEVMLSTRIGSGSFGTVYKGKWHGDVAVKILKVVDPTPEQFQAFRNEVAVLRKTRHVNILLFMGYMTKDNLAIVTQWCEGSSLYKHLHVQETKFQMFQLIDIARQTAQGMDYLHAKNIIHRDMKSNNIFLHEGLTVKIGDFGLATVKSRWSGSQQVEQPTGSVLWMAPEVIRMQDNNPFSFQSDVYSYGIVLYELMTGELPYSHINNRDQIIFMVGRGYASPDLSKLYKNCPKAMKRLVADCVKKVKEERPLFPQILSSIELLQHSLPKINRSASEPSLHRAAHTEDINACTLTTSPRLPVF

[21] = biological target: Tyrosine-protein kinase Lck (Homo sapiens) (UniProt P06239); experiment: Percentage activity of human Lck in the presence of 10 uM of compound and 10 uM of ATP in comparison with control
[22] = biological target: Serine/threonine-protein kinase D2 (Homo sapiens) (UniProt Q9BZL6); experiment: Percentage activity of human PKD2 in the presence of 10 uM of compound and 10 uM of ATP in comparison with control
Chain of Serine/threonine-protein kinase D2 (Homo sapiens) (Q9BZL6 whole entry): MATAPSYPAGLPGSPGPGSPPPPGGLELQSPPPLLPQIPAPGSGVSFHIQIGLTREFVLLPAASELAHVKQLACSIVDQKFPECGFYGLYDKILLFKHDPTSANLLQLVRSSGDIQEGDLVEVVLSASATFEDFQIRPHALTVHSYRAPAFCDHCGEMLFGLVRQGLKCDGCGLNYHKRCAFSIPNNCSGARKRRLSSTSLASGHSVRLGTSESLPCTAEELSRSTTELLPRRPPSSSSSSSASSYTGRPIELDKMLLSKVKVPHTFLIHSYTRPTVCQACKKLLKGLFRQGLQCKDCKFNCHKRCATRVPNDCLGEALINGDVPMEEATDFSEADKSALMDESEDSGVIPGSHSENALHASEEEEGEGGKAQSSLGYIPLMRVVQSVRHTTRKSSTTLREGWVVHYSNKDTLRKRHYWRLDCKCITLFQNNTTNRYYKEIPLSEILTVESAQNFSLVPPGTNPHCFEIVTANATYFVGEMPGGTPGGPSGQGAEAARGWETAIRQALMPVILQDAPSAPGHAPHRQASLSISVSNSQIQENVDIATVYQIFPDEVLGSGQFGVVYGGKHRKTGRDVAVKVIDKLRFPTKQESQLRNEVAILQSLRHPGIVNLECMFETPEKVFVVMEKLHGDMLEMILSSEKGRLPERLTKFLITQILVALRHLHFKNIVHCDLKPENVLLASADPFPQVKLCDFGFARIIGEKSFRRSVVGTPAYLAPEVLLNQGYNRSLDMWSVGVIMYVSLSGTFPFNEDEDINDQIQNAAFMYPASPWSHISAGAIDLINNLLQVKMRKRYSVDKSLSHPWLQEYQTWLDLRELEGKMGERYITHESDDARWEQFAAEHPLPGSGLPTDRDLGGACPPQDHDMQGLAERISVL

[23] = biological target: Ca2+/calmodulin-dependent protein kinase II (CaM kinase II) (Rattus norvegicus) (UniProt P11275+P08413+P15791+P11730); experiment: Percentage activity of rat CaMKII in the presence of 10uM of compound and 10uM of ATP in comparison with control; assay type: protein assay
[24] = biological target: Proto-oncogene tyrosine-protein kinase Src (Homo sapiens) (UniProt P12931); experiment: Percentage activity of human cSRC in the presence of 10 uM of compound and 10 uM of ATP in comparison with control
[25] = biological target: Serine/threonine-protein kinase Chk2 (Homo sapiens) (UniProt O96017); experiment: Percentage activity of human CHK2 in the presence of 10 uM of compound and 10 uM of ATP in comparison with control
Chain of Serine/threonine-protein kinase Chk2 (Homo sapiens) (O96017 whole entry): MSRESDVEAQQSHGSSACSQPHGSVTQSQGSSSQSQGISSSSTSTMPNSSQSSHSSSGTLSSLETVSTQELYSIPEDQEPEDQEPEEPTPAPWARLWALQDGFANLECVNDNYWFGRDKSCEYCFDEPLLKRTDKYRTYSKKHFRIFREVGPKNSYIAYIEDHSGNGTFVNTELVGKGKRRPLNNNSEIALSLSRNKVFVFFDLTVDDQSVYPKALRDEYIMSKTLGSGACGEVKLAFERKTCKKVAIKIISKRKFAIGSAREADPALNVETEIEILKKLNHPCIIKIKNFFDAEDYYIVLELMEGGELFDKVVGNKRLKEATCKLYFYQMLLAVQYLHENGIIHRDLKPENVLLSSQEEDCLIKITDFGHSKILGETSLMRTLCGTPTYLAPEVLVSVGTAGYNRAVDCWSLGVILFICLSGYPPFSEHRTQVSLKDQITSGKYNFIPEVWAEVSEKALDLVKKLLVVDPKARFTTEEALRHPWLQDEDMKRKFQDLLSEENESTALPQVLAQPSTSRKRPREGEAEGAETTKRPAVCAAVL

SCG = experiment: Cell activity of JNK inhibitors in neuronal apoptosis assay in SCG cells, percentage rescued neurons at 10uM compound concentration after 48 hours; assay type: functional, Rattus norvegicus
Summary of the method: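 They were cultured in Leibowitz medium with 5% rat serum, 0.75 µg/mL NGF 7S and arabinosine C 10^-5 M. On day 4, medium was switched to 10 µg/mL anti-NGF antibody without NGF or AraC, with inhibitor in 1% DMSO. After 24 h, cells were refed initial medium minus AraC. After another 24 h, viability was read by MTT (0.5 mg/mL, 30 min, 37 °C), OD 590 nm.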

[26] = biological target: Protein kinase C delta type (Homo sapiens) (UniProt Q05655); experiment: Percentage activity of human PKC delta in the presence of 10 uM of compound and 10 uM of ATP in comparison with control

For `O=C(NCc1ccc(S(=O)(=O)N2CCC(n3nnc4ccccc43)CC2)s1)c1ccc(Cl)cc1`, the Activity [1] was 79%, the Activity [2] was 20% and the Activity [3] was 93%. It also gave an Activity [4] of 86%, an Activity [5] of 83% and an Activity [6] of 92%. For the same molecule, the Activity [7] was 112%, the Activity [8] was 67% and the Activity [9] was 78%. The Activity [10] was 78%, the Activity [11] was 88% and the Activity [12] was 93%. It also gave an Activity (Homo sapiens) of 77%, an Activity [13] of 94% and an Activity [14] of 121%. The Activity [15] was 6%, the Activity [16] was 91% and the Activity [17] was 99%. For the same molecule, the Activity [18] was 103%, the Activity [19] was 76% and the Activity [20] was 93%. The Activity [21] was 85%, the Activity [22] was 95% and the Activity [23] was 93%. It also gave an Activity [24] of 67%, an Activity [25] of 75% and a Rescued neurons (SCG) of 56%. The Activity [26] was 95%.
